The text below walks through data of the RNAGym collection of RNA variant scans (doi:10.1126/science.aae0568).

To fix the notation:
B1: tRNA (parent)
chain: GUUCCGUUGGCGUAAUGGUAACGCGUCUCCCUCCUAAGGAGAAGACUGCGGGUUCGAGUCCCGUACGGAACG

Fewer inactive variants are shown than the library holds. Where only a bound is given, the exact number is not on record here.

Variants of B1 are the subject of this data set. Briefly: yeast fitness relative to wild type (ratio to wild type); higher = fitter; tRNA-Arg(CCU), competitive growth, 37 C, YPD. In a few lines: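 Amplicons of the tRNA-Arg(CCU) gene were sequenced, 100-nucleotide paired-end, from the start population and from each end population of a pooled yeast competition. The competition, in six parallel replicates, lasted 24 hours in YPD at 37°C. Fitness relative to wild type was calculated from changes in genotype frequencies. Genotypes had to have ≥ 100 starting reads, and estimates < 0.5 were set to 0.5.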
Regarding C27A C31G G44C, the yeast fitness was not above 0.5. As for U2G C4U C61A A65U A69C, the figure is not above 0.5. Under U13G C33U G41C stands 0.581. Under C5A C31G A40G stands 0.529. Consider C30A A45U C55U, for which the yeast fitness worked out at 0.589. As for G18A U19C A43U U59A, the figure is 0.538; as for C11A C30U C33G U64C, not above 0.5. For A14C A21U C46A A69C, the yeast fitness amounted to 0.59.

As to C4U C31U A37C, the yeast fitness was 0.532. For the variant U16C C27G G48C A65C, the yeast fitness is not above 0.5. As for U7G U35A A43C, the figure is 0.532; as for C4A U16A C30G C31U, not above 0.5; as for U3A C62U G63C, not above 0.5. As for G10A C27G U28G C34U C46G, the figure is 0.576; as for C11G C29A, 0.518. Under A21C C22G G38C A57C stands 0.524; under U3A A21G G23C A65C, not above 0.5. With C5A G17A A43U C55U, the yeast fitness is not above 0.5. As for G6A C11A C49G, the figure is not above 0.5; as for U47A G50A, 0.831; as for C5U C66G, 0.779.

Regarding U7G A21C G44C A69U, the yeast fitness is not above 0.5. For the variant G9A A36G G50C U64C, the yeast fitness turned out to be 0.645. As for U2C U26C C46U, the figure is 0.683; as for C27A A57C C66U, 0.538.

As to A42U G63A A65G, the yeast fitness turned out to be 0.572.

With C5G U26C C34G U54C, the yeast fitness is not above 0.5. Under G17C U28G G48A A69C stands not above 0.5; under C5U U13C C22G C29A A45U, not above 0.5. Under A37U C55U C61G A65U stands not above 0.5. Under C27A G39A A57G stands not above 0.5.

C24U U28C A40C G68C: the yeast fitness is not above 0.5.

As for G23C A70U, the yeast fitness turned out to be 0.717. Under U32C A43G C66U stands 0.758; under C5U A45G, 0.974; under G17U A57G A69C, not above 0.5. As for U13A A69C, the figure is 0.988; as for G18A C22G C24G, not above 0.5; as for A20G C31G C60G, not above 0.5.

For the variant U8A A20U A70C, the yeast fitness is 0.56.

U7C G41U G58C: the yeast fitness was not above 0.5. For A15C G17A A57C, the yeast fitness is 0.527. As for G25A C29U C60A, the yeast fitness came out at 0.728. Take G52C A57U C62U C66G: the yeast fitness was not above 0.5.

A21G C55G: the yeast fitness is 0.671. As for G18A A70C, the figure is 0.74; as for U13A C27U C61A, 0.619. With A42C G50A C61G, the yeast fitness turned out to be 0.793. For the variant C5A C11G G51A C61U, the yeast fitness is not above 0.5.

With C11U C61U A65C, the yeast fitness was not above 0.5.

On to C27G A36C G44A, for which the yeast fitness was not above 0.5. As for G48A G52C G67C, the figure is not above 0.5. As for C31A G39C, the figure is 0.659. As for C27G U54C, the figure is not above 0.5. On to C5G A15G C24G U32A C34G U64C G68A A69U A70U, for which the yeast fitness is not above 0.5. Under C22G C49U C62G stands 0.558; under C11U U19G G52A, 0.609; under U16A C31G A65C, 0.619. As for G6A G52C, the figure is 0.635; as for A20C C46G A70G, 0.668; as for A15G U19C A37U C49U G51A, 0.555.

Turning to G52C A57C, the yeast fitness was found to be 0.526. Under U2A A21G stands 1.04; under A57G U64C A65C, 0.506; under U7C C11A C30G C66U A69U, not above 0.5. Consider C29G G50C A65U, for which the yeast fitness was not above 0.5. Under G67C stands 0.986; under C4G C27U G58C, 0.71.

In the case of G18A C22U C24G, the yeast fitness was not above 0.5. As to G6A A36U A45U, the yeast fitness is not above 0.5. As for C11G U32A A37C G39A A43G G58C C60A C62U, the figure is not above 0.5; as for U19A G39A, 0.846; as for A15U A40U G52A G68A, 0.596.

In the case of U7A U16C G17A C29U C31A G58A, the yeast fitness was not above 0.5. As to G9A C11A A20U C61U, the yeast fitness turned out to be 0.559. Under G18A C31U stands 0.663; under C30A C62U, 0.886. On to C5U C27U A45U C60G, for which the yeast fitness was not above 0.5.

Consider U7A A20G C46G G67C A69C, for which the yeast fitness was not above 0.5. In the case of C11A A45G, the yeast fitness worked out at 0.603. With C29A A42U U64C, the yeast fitness is not above 0.5. As for A15G C49U C61U, the figure is 0.672; as for U7C A14G A43G A69C, not above 0.5; as for A43U U47C C55G, not above 0.5.

Consider C4U C22A A40C, for which the yeast fitness is not above 0.5.

Take C4U C30G A36U C55U: the yeast fitness was not above 0.5. As for A42U G44A, the figure is 1.01; as for C29G C33U C66U, not above 0.5; as for G52C A70G, 0.637. As for C31A C33A, the yeast fitness turned out to be 0.509. For U3C U19A A57G, the yeast fitness was 0.624. For the variant C22G G50C A57G, the yeast fitness was not above 0.5. Under C4A C5U U8C stands not above 0.5; under G18U C34U, not above 0.5; under U53A G56C, not above 0.5. Turning to C5A C62G C66A, the yeast fitness is not above 0.5. Turning to C46U C60G C62G, the yeast fitness is not above 0.5. As for C5U A15G A20C U26C G41C G52C A57U A65U, the figure is not above 0.5; as for G6C G12A C24G G58C, not above 0.5.

Turning to G6A C24U, the yeast fitness amounted to 0.733. Under C4G C24U U59C stands not above 0.5; under G10A C27G U28G C34U C46G G67A, not above 0.5.

In the case of G12U A57C, the yeast fitness is not above 0.5.

As for C27G C49U A65C, the yeast fitness was not above 0.5.

Turning to C24U U32A C60U, the yeast fitness is not above 0.5.

On to U2A U35C G38C U47G, for which the yeast fitness is not above 0.5. As for U2G G6A G12A C27U A36U C60G, the figure is not above 0.5; as for A14C A15U C34G G50A, not above 0.5. Turning to A21C U53G, the yeast fitness was 0.567. As for C4U A45C G51A, the yeast fitness was 0.501. For C29U A42G A43G, the yeast fitness is not above 0.5. Turning to G10A U26G A65U, the yeast fitness was not above 0.5. Under C11G C30A U47G U53C stands 0.597; under C4G C29A C34U A36U G50A, 0.568; under A43C C49U, 0.964. C22G C34A A36U: the yeast fitness was 0.656. For C27U U54G A65C, the yeast fitness is not above 0.5.

On to U8C C24G G38C U53G, for which the yeast fitness stood at 0.635. In the case of C11U C31U A40C, the yeast fitness was 0.697. Take U3A A36U A57G G63C: the yeast fitness turned out to be 0.681.

Take A37C G63C C66U: the yeast fitness was not above 0.5. As for C55U C66A, the yeast fitness came out at 0.656. As for U3C G48A, the figure is 0.952; as for A42C A43U G67C, not above 0.5; as for A20C A36U G39C G48A, not above 0.5. Under U7C C11U A37C stands not above 0.5; under C4A A20C C29A, not above 0.5. Under C11U A20U C24U C29A U59A G67C A69C stands not above 0.5; under C11A A20G C22G C49G G68C A69C, not above 0.5; under U26A G50U, 0.805. Regarding U7G A15C C24U A43G G51A U54C G67C, the yeast fitness amounted to 0.78.

Regarding C11U G39U, the yeast fitness was determined as 0.835. As for C11A A21U C34A, the figure is not above 0.5.

Consider U2A C5A U64G A70C, for which the yeast fitness is not above 0.5. As for U28C U32C C46G, the figure is 0.722; as for C4U C24U U26C G68A, not above 0.5; as for C27U C55U A70U, 0.504. For C27G C31G G68A, the yeast fitness is not above 0.5. On to U7A A36G C60A, for which the yeast fitness amounted to 0.533. Under U3G C11U A40C A45C U47C A57C C62U stands not above 0.5; under U35A A42C C46U, 0.521; under G39C A57G, 0.705.

Turning to C5U A15U C29U C31U C34U C55U, the yeast fitness was not above 0.5. U13G C22U C30A: the yeast fitness came out at 0.598. As for G6A A15G C22A, the figure is not above 0.5; as for G23A G52A, 0.546.

As for G48C G52C C55U, the yeast fitness was not above 0.5. Under G9C A40U A70U stands not above 0.5. Under U32C A36C stands 0.756; under U2C U3C, 0.885; under U3A G25A U26G, 0.535.

As to U8C A70G, the yeast fitness is 0.971. In the case of C27G U32G A42C C66U, the yeast fitness is not above 0.5. For U3A A21C C24G C62G, the yeast fitness stood at 0.599. For U7A U16C A21U U26A, the yeast fitness stood at 0.537.

Take C4U A20G C29G U32A C62A: the yeast fitness was not above 0.5. Turning to G10C C31G, the yeast fitness amounted to 0.631. Under C24U C49G G56C G58A G67A stands not above 0.5; under U3A C31G, 0.845; under U3A U26A C66U, not above 0.5. Take A14U G23C C55G: the yeast fitness was not above 0.5.

Take G6A G44A U59A A69U: the yeast fitness is not above 0.5.

As to C29G C33A C34G, the yeast fitness was not above 0.5.

On to C66U A70U, for which the yeast fitness amounted to 0.923.

C31A G38A: the yeast fitness is 0.792.

In the case of U28C C34U, the yeast fitness was determined as 0.71. For A42C A45C G48A A70G, the yeast fitness came out at 0.632.
